The values below come from article PMC5155582 (ChemMedChem, 2016).

The target in data set [1] is T1, rat CYP2B1 (Rattus norvegicus, UniProt P00176).
T1 sequence (P00176 1-491): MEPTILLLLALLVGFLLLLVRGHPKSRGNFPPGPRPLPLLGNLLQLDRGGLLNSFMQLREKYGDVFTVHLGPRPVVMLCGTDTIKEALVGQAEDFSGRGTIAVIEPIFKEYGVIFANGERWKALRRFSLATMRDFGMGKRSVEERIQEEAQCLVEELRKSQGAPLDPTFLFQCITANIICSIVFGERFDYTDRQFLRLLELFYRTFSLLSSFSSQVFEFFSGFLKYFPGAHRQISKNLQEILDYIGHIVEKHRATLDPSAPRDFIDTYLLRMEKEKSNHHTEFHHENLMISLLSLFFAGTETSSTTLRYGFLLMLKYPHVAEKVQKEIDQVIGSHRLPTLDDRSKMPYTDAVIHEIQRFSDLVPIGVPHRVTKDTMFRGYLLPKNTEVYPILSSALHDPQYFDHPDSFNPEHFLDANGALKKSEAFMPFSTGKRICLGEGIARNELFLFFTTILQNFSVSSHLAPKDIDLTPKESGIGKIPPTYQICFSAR
As to the kind of experiment: Comparison of metabolite formation by cDNA-expressed CYP2B1 and CYP2B6. The following applies: 30 min; for Metabolite formation by CYP2B1 (in words): 10 nM cDNA-expressed CYP2B1, 10 μM substrate. Type of data set: in vitro ADME. In outline: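 cDNA-expressed rat CYP2B1 or human CYP2B6 systems, both with cytochrome b5 (CYP:reductase:b5 molar ratio 1:1:2 for 2B1, 1:10:2 for 2B6), 10 nM, run side by side with 10 μM substrate in 100 mM potassium phosphate pH 7.4. 5 min preincubation at 37 °C, then NADPH regenerating system for 30 min at 37 °C. Acetonitrile stop, then uHPLC-MS or uHPLC-UV (220 nm). CYP2B1 peak height normalised to mean CYP2B6 peak height (100%). Three independent experiments, mean ± SEM.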

The target of data set [2] is T2, CYP2B6 (Homo sapiens, UniProt P20813).
T2 sequence (P20813 1-491): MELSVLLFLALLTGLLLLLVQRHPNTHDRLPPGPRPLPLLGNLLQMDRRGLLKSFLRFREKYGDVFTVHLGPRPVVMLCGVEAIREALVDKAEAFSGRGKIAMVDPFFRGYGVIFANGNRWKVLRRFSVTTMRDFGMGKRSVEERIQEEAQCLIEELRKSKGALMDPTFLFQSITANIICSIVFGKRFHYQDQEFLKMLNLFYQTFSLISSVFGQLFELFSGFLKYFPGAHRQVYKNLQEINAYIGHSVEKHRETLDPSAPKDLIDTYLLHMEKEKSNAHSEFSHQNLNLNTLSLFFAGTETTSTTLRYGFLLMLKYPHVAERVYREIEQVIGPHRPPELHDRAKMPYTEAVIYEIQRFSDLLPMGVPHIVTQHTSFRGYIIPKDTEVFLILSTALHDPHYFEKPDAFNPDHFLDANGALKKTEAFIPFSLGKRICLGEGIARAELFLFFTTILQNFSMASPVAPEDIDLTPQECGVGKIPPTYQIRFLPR
As to the kind of experiment: Product formation kinetic analysis. Type of data set: in vitro ADME. The note with it: cDNA-expressed CYP2B6. The procedure, abridged: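 cDNA-expressed CYP2B6 (5–20 nM) in 100 mM potassium phosphate pH 7.4 at 37 °C. Eight substrate concentrations, 0.5–100 μM (0.5–30 μM for one poorly soluble analogue); parent drug run the same way. NADPH regenerating system, 5–20 min, with linearity in enzyme and time set by pilot runs. Ice-cold acetonitrile stop. Product measured by SRM uHPLC-MS/MS or UV, without authentic standards. KM from a substrate-inhibition fit; fold change is analogue KM divided by the parent's 8-hydroxylation KM.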

Regarding `COc1ccc(C(=O)Nc2ccc(Cl)cc2C(O)(C#CC2CC2)C(F)(F)F)cc1` (racemic) [methoxybenzamide analogue, rac N-[4-Chloro-2-[3-cyclopropyl-1-hydroxy-1-(trifluoromethyl)-2-propynyl]phenyl]-4-methoxybenzamide], the “Metabolite formation by CYP2B1 (in words)” value (“Metabolite formation” for short) in data set [1] is “did not form metabolites”.
Turning to `CCCC#CC1(C(F)(F)F)OC(=O)Nc2ccc(Cl)cc21` (racemic) [pentynyl analogue, rac 6-Chloro-1,4-dihydro-4-(1-pentynyl)-4-(trifluoromethyl)-2H-3,1-benzoxazin-2-one], in data set [1], the “Metabolite formation” value was “M4 and M5 formation”.
With `O=C1Nc2c(O)cc(Cl)cc2[C@@](C#CC2CC2)(C(F)(F)F)O1` [8-OH EFV, 8-hydroxyefavirenz], in data set [1] (10 nM enzyme, 10 μM substrate, CYP2B6 peak height set at 100%), the “Metabolite formed by CYP2B1 as percent of metabolite formed by CYP2B6” value is ~48%.
`Nc1ccc(Cl)cc1[C@](O)(C#CC1CC1)C(F)(F)F` [(R)-5-Chloro-α-(cyclopropylethynyl)-2-amino-α-(trifluoromethyl)benzenemethanol]: in data set [1], the “Metabolite formation” value was “displayed activity”.
For the compound `Nc1ccc(Cl)cc1[C@@](O)(C#CC1CC1)C(F)(F)F` [(S)-5-Chloro-α-(cyclopropylethynyl)-2-amino-α-(trifluoromethyl)benzenemethanol], in data set [1], the “Metabolite formation” value is listed as “displayed activity”.
Regarding `O=C1Nc2ccc(Cl)cc2[C@@](/C=C/C2CC2)(C(F)(F)F)O1` [E-dihydroefavirenz, (E)-Dihydroefavirenz], in data set [1], the “Metabolite formation” value is on record as “M2 formation”.
For the compound `O=C1Nc2ccc(Cl)cc2[C@@](C#CC2CC2)(C(F)(F)F)O1` [EFV, (4S)-6-Chloro-4-(2-cyclopropylethynyl)-1,4-dihydro-4-(trifluoromethyl)-2H-3,1-benzoxazin-2-one, reference compound], the Michaelis constant (Km) (as a rule, the concentration of substrate that gives half-maximal velocity) in data set [2] came to 3.6 ± 1.7 µM.
Take `CC1Nc2ccc(Cl)cc2C(C#CC2CC2)(C(F)(F)F)O1` (stereo not drawn) [analogue 1, 6-Chloro-4-(2-cyclopropylethynyl)-1,4-dihydro-2-methyl-4-(trifluoromethyl)-2H-3,1-benzoxazine]: in data set [2], the Km is ~1 µM.
For `O=C1CC(C#CC2CC2)(C(F)(F)F)c2cc(Cl)ccc2N1` (stereo not drawn) [analogue 4, 6-Chloro-4-(cyclopropylethynyl)-3,4-dihydro-4-(trifluoromethyl)-2(1H)-quinolinone], the Michaelis constant (Km) in data set [2] is 14 ± 6.4 µM.
